Data published in ChEMBL document CHEMBL1629436, “Synthesis and biological evaluation of new camptothecin derivatives obtained by modification of position 20” (Bioorg Med Chem, 2010).
Activity calls are given as the source filed them. The calls are words filed in the database; no cut-off is given here.

Legend:
A-431 = assay: Cytotoxicity against human A431 cells after 72 hrs by trypan blue assay; assay type: functional, cell-based; settings: A-431, 72 h
How it was run: (§1)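 A-431, HeLa and HL-60 cells at 4×10^4 per well, incubated 24 h. HeLa and A-431 then received fresh medium. Graded compound concentrations were added for a further 72 h at 37 °C, 5% CO2. Viability was counted by Trypan blue exclusion. IC50 is the concentration giving 50% reduction in cell number versus control: ≥3 independent experiments, triplicate samples, mean ± SD.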

HeLa = assay: Cytotoxicity against human HeLa cells after 72 hrs by trypan blue assay; assay type: functional, cell-based; how it was run: as §1
HL-60 = assay: Cytotoxicity against human HL60 cells after 72 hrs by trypan blue assay; assay type: functional, cell-based; settings: HL-60, 72 h; how it was run: as §1
A2C12 = assay: Cytotoxicity against mouse A2C12 cells after 24 to 96 hrs by MTS assay; assay type: functional, cell-based
How it was run: (§2)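 Mouse transgenic lines plated at 10^3 cells/well and left 24 h to attach. Drugs diluted in medium were added for 24 or 96 h. CellTiter 96 AQueous One (MTS) reagent was then added for 1 h at 37 °C, with absorbance read at 490 nm. Each condition was run in quintuplicate, and cytotoxicity was expressed as percent of controls.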

yB8 = assay: Cytotoxicity against mouse yB8 cells after 24 to 96 hrs by MTS assay; assay type: functional, cell-based; how it was run: as §2
yD12 = assay: Cytotoxicity against mouse yD12 cells after 24 to 96 hrs by MTS assay; assay type: functional, cell-based; how it was run: as §2
Mus musculus [1] = species on record: Mus musculus; assay: Cytotoxicity against mouse betaD10 cells after 24 to 96 hrs by MTS assay; assay type: functional, cell-based; how it was run: as §2
yA7 = assay: Cytotoxicity against mouse yA7 cells after 24 to 96 hrs by MTS assay; assay type: functional, cell-based; how it was run: as §2
yA3 = assay: Cytotoxicity against mouse yA3 cells after 24 to 96 hrs by MTS assay; assay type: functional, cell-based; how it was run: as §2
B3 = assay: Cytotoxicity against mouse B3 cells after 24 to 96 hrs by MTS assay; assay type: functional, cell-based; how it was run: as §2
Mus musculus [2] = species on record: Mus musculus; assay: Cytotoxicity against mouse betaD5 cells after 24 to 96 hrs by MTS assay; assay type: functional, cell-based; how it was run: as §2
A2B1 = assay: Cytotoxicity against mouse A2B1 cells after 24 to 96 hrs by MTS assay; assay type: functional, cell-based; how it was run: as §2
Craf/Cmyc = assay: Cytotoxicity against mouse Craf/Cmyc cells after 24 to 96 hrs by MTS assay; assay type: functional, cell-based; how it was run: as §2
Nucleic Acid = assay: Binding affinity to salmon testes DNA by linear flow dichroism analysis; assay type: nucleic-acid assay; settings: Salmonidae
How it was run: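 Salmon testes DNA (1.9 × 10^-3 M) in ETN buffer (10 mM Tris, 10 mM NaCl, 1 mM EDTA, pH 7). Linear dichroism spectra were recorded at 25 °C over a range of [drug]/[DNA] ratios on a spectropolarimeter converted for LD.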

Bos taurus = species on record: Bos taurus; assay: Inhibition of calf thymus topoisomerase 1-mediated relaxation of supercoiled pBR322 at 100 uM after 60 mins using ethidium bromide staining by agarose gel electrophoresis
How it was run: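 Supercoiled pBR322 (0.25 µg) with 2 U calf thymus topoisomerase I and test compound, 60 min at 37 °C in 20 µl reaction buffer. Stopped with SDS/bromophenol blue/glycerol plus 50 µg/mL proteinase K, 30 min at 37 °C. Run on 1% agarose at room temperature, stained with ethidium bromide 1 µg/mL in TAE, imaged under UV.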

[3] = target: DNA topoisomerase 2-alpha (Homo sapiens) (UniProt P11388); assay: Inhibition of human recombinant topoisomerase 2alpha-mediated relaxation of supercoiled pBR322 after 60 mins using ethidium bromide staining by agarose gel electrophoresis
How it was run: (§3)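 Supercoiled pBR322 (0.25 µg) with 1 U human recombinant topoisomerase IIα and test compound, 60 min at 37 °C in 20 µl reaction buffer. Stopped with SDS/bromophenol blue/glycerol plus 50 µg/mL proteinase K, 30 min at 37 °C. Separated on 1% agarose at room temperature, ethidium bromide stained (1 µg/mL, TAE), UV-visualized.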

[4] = target: DNA topoisomerase 2-alpha (Homo sapiens) (UniProt P11388); assay: Inhibition of human recombinant topoisomerase 2alpha-mediated relaxation of supercoiled pBR322 at 50 uM after 60 mins using ethidium bromide staining by agarose gel electrophoresis; how it was run: as §3
[5] = target: DNA topoisomerase 2-alpha (Homo sapiens) (UniProt P11388); assay: Inhibition of human recombinant topoisomerase 2alpha-mediated relaxation of supercoiled pBR322 at up to 100 uM after 60 mins using ethidium bromide staining by agarose gel electrophoresis; how it was run: as §3

DNA topoisomerase 2-alpha (Homo sapiens), sequence (P11388 whole entry): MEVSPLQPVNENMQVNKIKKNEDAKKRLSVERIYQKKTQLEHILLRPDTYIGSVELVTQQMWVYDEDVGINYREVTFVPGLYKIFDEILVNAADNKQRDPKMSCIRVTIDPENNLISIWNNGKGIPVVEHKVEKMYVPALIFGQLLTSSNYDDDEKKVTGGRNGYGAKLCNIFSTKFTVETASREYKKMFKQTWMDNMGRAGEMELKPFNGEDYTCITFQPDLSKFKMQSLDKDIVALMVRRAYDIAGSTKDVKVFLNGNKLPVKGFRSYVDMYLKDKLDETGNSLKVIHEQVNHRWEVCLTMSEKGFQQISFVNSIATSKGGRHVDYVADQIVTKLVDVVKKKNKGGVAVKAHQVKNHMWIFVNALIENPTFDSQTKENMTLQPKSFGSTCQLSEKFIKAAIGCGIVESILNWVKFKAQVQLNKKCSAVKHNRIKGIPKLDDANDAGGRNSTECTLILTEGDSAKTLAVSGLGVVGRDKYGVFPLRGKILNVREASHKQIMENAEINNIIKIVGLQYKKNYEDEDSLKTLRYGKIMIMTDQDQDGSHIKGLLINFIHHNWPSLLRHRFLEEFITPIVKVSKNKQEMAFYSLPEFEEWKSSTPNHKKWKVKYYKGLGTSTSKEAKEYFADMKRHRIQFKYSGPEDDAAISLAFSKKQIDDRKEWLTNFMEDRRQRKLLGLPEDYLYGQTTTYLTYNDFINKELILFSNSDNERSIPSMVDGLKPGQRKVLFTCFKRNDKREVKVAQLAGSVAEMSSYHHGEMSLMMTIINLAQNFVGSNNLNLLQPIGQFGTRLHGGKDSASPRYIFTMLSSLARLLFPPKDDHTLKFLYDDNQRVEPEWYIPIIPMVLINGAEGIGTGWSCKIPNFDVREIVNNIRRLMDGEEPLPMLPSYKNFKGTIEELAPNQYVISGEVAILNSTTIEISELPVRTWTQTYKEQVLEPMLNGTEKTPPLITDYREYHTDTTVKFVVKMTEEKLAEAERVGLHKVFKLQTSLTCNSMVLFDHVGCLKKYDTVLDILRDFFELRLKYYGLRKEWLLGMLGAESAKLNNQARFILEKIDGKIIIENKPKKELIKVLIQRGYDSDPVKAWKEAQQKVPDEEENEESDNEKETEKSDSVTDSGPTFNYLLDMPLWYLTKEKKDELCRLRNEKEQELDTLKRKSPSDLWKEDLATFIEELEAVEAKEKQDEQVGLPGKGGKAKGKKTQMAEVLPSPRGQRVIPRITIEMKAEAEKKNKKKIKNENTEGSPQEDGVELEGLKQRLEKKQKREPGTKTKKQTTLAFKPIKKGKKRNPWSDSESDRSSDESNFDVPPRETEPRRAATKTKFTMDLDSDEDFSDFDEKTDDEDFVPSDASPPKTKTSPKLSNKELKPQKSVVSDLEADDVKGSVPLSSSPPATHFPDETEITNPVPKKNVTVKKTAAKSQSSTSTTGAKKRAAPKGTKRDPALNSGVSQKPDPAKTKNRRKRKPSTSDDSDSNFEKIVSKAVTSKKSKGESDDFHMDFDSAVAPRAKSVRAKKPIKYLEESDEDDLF

Activity (Nucleic Acid) | Activity (Bos taurus) | Activity [3] | inhibition [4] | Activity [5] | Structure (SMILES) | IC50 (A-431) | IC50 (HeLa) | IC50 (HL-60) | Activity (A2C12) | Activity (yB8) | Activity (yD12) | Activity (Mus musculus [1]) | Activity (yA7) | Activity (yA3) | Activity (B3) | Activity (Mus musculus [2]) | Activity (A2B1) | Activity (Craf/Cmyc)
inactive | inactive | Dose-dependent effect | Active | – | CC[C@@]1(OC(=O)NCCNC(=O)CCSSCCC(=O)NCCNC(=O)O[C@]2(CC)C(=O)OCc3c2cc2n(c3=O)Cc3cc4ccccc4nc3-2)C(=O)OCc2c1cc1n(c2=O)Cc2cc3ccccc3nc2-1 | 0.15 µM | 0.7 µM | 0.92 µM | Active | Active | Active | Active | Active | Active | Active | Active | Active | Active
inactive | – | – | – | inactive | CC[C@@]1(OC(=O)NCCNC(=O)CSSCC(=O)NCCNC(=O)O[C@]2(CC)C(=O)OCc3c2cc2n(c3=O)Cc3cc4ccccc4nc3-2)C(=O)OCc2c1cc1n(c2=O)Cc2cc3ccccc3nc2-1 | – | – | – | – | – | – | – | – | – | – | – | – | –
inactive | – | – | – | inactive | CC[C@@]1(OC(=O)NCCN2C(=O)CSSCC2=O)C(=O)OCc2c1cc1n(c2=O)Cc2cc3ccccc3nc2-1 | – | – | – | – | – | – | – | – | – | – | – | – | –
